CHT inh: inhibitors of human choline transporter CHT; B-score at 10 µM; AID 488975, 2010; hit rate 0.86% among 310,000; CHT-expressing cells, membrane potential dye, choline response; active compounds read low; High affinity choline transporter 1 (Homo sapiens), Q9GZV3;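 active means B-score over 3 SD under the library average, and starting fluorescence ratio not unusually high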;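 further: choline stimulus applied at its EC90 after an EC20 pre-addition; B-score computed on integrated fluorescence ratio after choline addition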
Target sequence (Q9GZV3 whole entry, looked up): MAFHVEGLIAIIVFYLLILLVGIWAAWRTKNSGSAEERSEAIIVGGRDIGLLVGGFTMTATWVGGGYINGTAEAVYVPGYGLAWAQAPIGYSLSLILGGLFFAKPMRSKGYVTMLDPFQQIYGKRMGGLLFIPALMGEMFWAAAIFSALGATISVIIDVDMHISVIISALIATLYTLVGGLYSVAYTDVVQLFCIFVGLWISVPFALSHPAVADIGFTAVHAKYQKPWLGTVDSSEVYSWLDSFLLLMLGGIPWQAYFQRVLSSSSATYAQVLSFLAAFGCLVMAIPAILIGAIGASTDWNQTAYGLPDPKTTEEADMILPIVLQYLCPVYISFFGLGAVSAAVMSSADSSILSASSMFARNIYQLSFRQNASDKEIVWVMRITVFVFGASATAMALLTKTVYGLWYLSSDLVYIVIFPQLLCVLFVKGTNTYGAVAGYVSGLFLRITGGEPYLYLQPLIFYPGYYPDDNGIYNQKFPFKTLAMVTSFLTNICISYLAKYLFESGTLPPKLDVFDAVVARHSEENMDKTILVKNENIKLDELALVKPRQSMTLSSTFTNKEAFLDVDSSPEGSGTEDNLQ
CHT allo act: CHT positive allosteric modulators, primary screen, cell-based, membrane potential dye, choline EC20; High affinity choline transporter 1 (Homo sapiens), Q9GZV3; CHT-expressing cells; active compounds read high; LV-AA mutant CHT in HEK293 cells; B-score at 10 µM; hit rate 0.49% among 310,000; AID 488977, 2010;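 active means initial fluorescence not abnormally high and integrated response B-score, plate-corrected, over 3 SD above library mean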
PHOSPHO1 block: PubChem AID 1565 | Phosphoethanolamine/phosphocholine phosphatase (Homo sapiens), Q8TCT1 | recombinant PHOSPHO1, absorbance phosphatase assay | inhibition, % at 13.3 µM | hit rate 1.1% among 290,000; in the data active means inhibition above about 60%
HSF1 inh: HSF1 inhibitors in luciferase reporter cells, primary screen, cell-based, NIH3T3, luminescence | NIH3T3-HGL HSE-luciferase, MG132-induced, luminescence 8 h; active compounds read low | activity change, negative = inhibition, % at 7.5 µM (by protocol) | hit rate 0.77% among 300,000 | AID 2098, 2009;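 active means more than half of replicate wells show activity change below -50%, luminescence cut by over half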;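 further: luciferase reports HSF-1 transcriptional activity via heat shock element; 0% = median of DMSO wells and -100% = zero luminescence signal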
Hep lipid drop: inhibitors of hepatocyte lipid droplet formation, primary screen, imaging, high-throughput imaging, BODIPY stain; AML12 mouse hepatocytes, oleate lipid droplets; inhibition, % at 6.5 µM; hit rate 0.4% among 240,000;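 active means lipid droplet intensity inhibited by at least 50%, with more than 500 cells counted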
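material = mouse AML12 hepatocyte cell line, fixed after treatment | also added = 100 µM oleic acid challenge | doses = compound at 6.5 µM only | schedule = overnight exposure | technique = Image-based BODIPY and DAPI two-channel analysis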
HSF1 activator: HSF-1 activators, primary screen, NIH3T3-HGL cells, MG132 stress, luminescence, single point | NIH3T3-HGL HSF-1 luciferase reporter, 8 h; 100% = twice DMSO control signal | activation, % at 9 µM | hit rate 1.7% among 300,000;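 active means mean replicate activation of at least 50% with a set share of replicates each reaching 50%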;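 further: 0% = median of the neutral control wells and 100% = twice that signal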
Starred values were filed as active, the others as inactive; i = inactive; . = no result shown. A selection: hits, their analogues and other compounds. The true share with any hit is near 4.9%.

SMILES	CHT inh	CHT allo act	PHOSPHO1 block	HSF1 inh	Hep lipid drop	HSF1 activator
CCCCN1C(=O)C2(NNc3ccccc3O2)c2ccccc21 (configuration not stated)	i	i	73*	1	0	-1
CCOC(=O)C1=NN(C(=O)COc2ccccc2)C(O)(c2ccc(Cl)cc2)C1 (configuration not stated)	i	i	-5	71	-6	122*
Cc1cccc(Oc2sc(C(=O)c3ccccc3)c(N)c2C#N)c1C	i	i	20	1	.	12
Cc1ccc(-c2nnn(CC(=O)NC3CCN(Cc4ccccc4)CC3)n2)cc1	i	i	-6	-3	3	6
CC1(C)Cc2c(c(N3CCCC3)[nH]c(=S)c2C#N)CO1	i	i	67*	-2	-2	-1
Cc1ccccc1Oc1nc2c(C)cccn2c(=O)c1/C=C(\C#N)C(=O)Nc1c(C)n(C)n(-c2ccccc2)c1=O	i	i	-6	105	7	137*
CC(=O)c1sc(Nc2ccccn2)nc1C	i	i	-9	7	.	-11
COc1ccccc1N1CCN(Cc2cc(Br)c(O)c3ncccc23)CC1	i	i	78*	-80*	.	-84
COc1ccc(NC(=O)CSc2c3c(nc4ccccc24)CCCC3)c(OC)c1	i	i	3	63	-16	70*
C/C(CC(=O)Nc1ccccc1C(F)(F)F)=N\NC(=O)c1cnccn1	i	i	.	-84*	.	-88
CC(C)Oc1ccc(C(=O)Nc2ccc(N(C)C)cc2)cc1	i	i	76*	7	.	32
COc1ccc(CC2(CO)CCN(Cc3cc4ccccc4o3)CC2)cc1	i	i	27	5	5	-7
C=CCn1c(SCc2ccc(C(=O)O)cc2)nc2sc(C)c(C)c2c1=O	i	i	6	-3	7	-1
C=CCNC(=O)CN1CCN(Cc2ccc3c(c2)OCO3)CC1	i	i	24	-15	3	3
CCCCNC(=O)C1CC(c2ccccc2[N+](=O)[O-])=NO1 (configuration not stated)	i	i	15	-2	.	-5
CCC(Oc1ccc(C)cc1)C(=O)Nc1ccccc1C(=O)N1CCOCC1 (configuration not stated)	i	i	51	-2	10	1
COc1ccc(/C=N/N2CCOCC2)cc1Cn1cc([N+](=O)[O-])cn1	i	i	28	0	-2	24
Cc1ccc(C(=O)/C=C/c2ccccc2[N+](=O)[O-])cc1	i	i	-19	91	-1	135*
Cc1cccc(N2CSC3=C(C#N)C(c4ccc(C)o4)CC(=O)N3C2)c1 (configuration not stated)	i	i	76*	-2	.	2
CCCc1cc(=O)[nH]c(SCC(=O)Nc2cccc3ccccc23)n1	i	i	-22	-6	-3	11
COc1cccc(NS(=O)(=O)c2cc3c(cc2C)N(C(C)=O)CCO3)c1	i	i	28	-16	15	-25
COC(=O)c1cc(S(=O)(=O)N2CCN(C3CCCCC3)CC2)c[nH]1	i	i	-32	-5	17	-11
COc1c(C)cc(C(=O)C2CCCN(Cc3cccc4nccnc34)C2)cc1C (configuration not stated)	i	i	35	-2	-12	-9
COc1ccc(-c2cc3nc(C)n(N)c(=O)c3s2)cc1	i	i	22	-70*	-9	-72
Cn1c(=O)c(C(=O)COc2ccc(F)cc2Cl)c(N)n(Cc2ccccc2)c1=O	i	i	15	5	24	-2
CCC(C)NC(=O)C1CCN(S(=O)(=O)c2ccc(-n3cnnn3)cc2)CC1 (configuration not stated)	i	i	32	0	13	0
CC1Cc2cc(S(=O)(=O)N3CCC(C(=O)NCc4ccco4)CC3)ccc2N1C(=O)C1CCC1 (configuration not stated)	i	i	32	1	-28	-4
COc1cc(C=O)ccc1OC(=O)c1ccc(C(C)C)cc1	i	i	39	-91*	0	-93
Cc1ccc(O)c(NC(=O)Cc2ccc3ccccc3c2)c1	i	i	24	142	4	161*
